Source: ChEMBL document CHEMBL4325831, “Novel Pyrrole-Imidazole Polyamide Hoechst Conjugate Suppresses Epstein-Barr Virus Replication and Virus-Positive Tumor Growth” (J Med Chem, 2018)
Calls of active or inactive are those of the source. No cut-off for these calls is given here.

Assays:
Human gammaherpesvirus 4 [1] = test: Inhibition of Epstein-Barr virus-induced human Raji cell proliferation assessed reduction in cell viability at 10 uM measured at day 3 and day 6 post dose following media refreshment every 3 days trypan blue dye-based assay; type: functional, organism-based
How it was run: (§1)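 5 × 10^5 cells in 2 mL medium with 10 μM polyamide. After 3 days an equal volume of fresh medium containing polyamide was added. Living cells counted by 0.4% trypan blue exclusion at days 3 and 6. Significance by one-way ANOVA.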

Raji [2] = test: Inhibition of EBNA1 binding to Epstein-Barr virus OriP DNA in human Raji cells assessed as reduction in EBNA2 protein expression up to 20 uM after 24 hrs by Western blot analysis; type: cell-based; conditions: human gammaherpesvirus 4
How it was run: (§2)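 Raji cells exposed 24 h to 0, 1, 2, 5, 10 or 20 μM. Cells lysed in nondenaturing buffer with protease inhibitors and run on 10% SDS-PAGE, then PVDF. Membranes probed overnight at 4 °C for EBNA1, EBNA2 and GAPDH, HRP secondary 1 h, chemiluminescent detection. At least triplicate.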

[3] = Inhibition of recombinant EBNA1 binding to biotin-labeled Epstein-Barr virus OriP hairpin DNA EBNA1 site 2 mutant assessed as dissociation constant by SPR assay; design: species or system human gammaherpesvirus 4
How it was run: (§3)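 SPR on a streptavidin-coated chip (about 16 000 RU) carrying biotinylated short hairpin DNA, loaded at 200 nM and immobilized to about 700–900 RU. Run in HBS-EP (10 mM HEPES pH 7.4, 150 mM NaCl, 3 mM EDTA, 0.005% P20) at 25 °C. Polyamides were diluted first in ultrapure water, then into a concentration gradient. ka and kd were fitted from sensorgrams.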

Human gammaherpesvirus 4 [4] = test: Inhibition of Epstein-Barr virus-induced […] cell proliferation after 72 hrs by MTT assay; type: functional; conditions: human gammaherpesvirus 4, B-95-8, 72 h
How it was run: (§4)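 Suspension cells seeded at 7 × 10^3 per well, adherent at 3 × 10^3 per well, in quadruplicate across a concentration series. Grown 72 h, then viability relative to control read by MTT. GI50 from sigmoidal dose–response fit; at least triplicate experiments. RPMI-based medium for suspension lines, high-glucose DMEM for MDA-MB-231, both with 10% FBS, 5% CO2, 37 °C.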

human gammaherpesvirus 4 [5] = test: Inhibition of recombinant EBNA1 binding to biotin-labeled Epstein-Barr virus OriP hairpin DNA EBNA1 site 2 assessed as reduction in RU increase at 200 nM by SPR assay
How it was run: (§5)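 SPR in HBS-EP (10 mM HEPES pH 7.4, 150 mM NaCl, 3 mM EDTA, 0.005% P20) at 25 °C. Biotin hairpin DNA (200 nM) captured at 700–900 RU on streptavidin. Polyamide (200 nM) injected at 25 μL/min for 4 min with no dissociation phase, then 100 nM recombinant EBNA1 for 3 min. Relative reduction in RU rise recorded.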

[6] = Inhibition of recombinant EBNA1 binding to biotin-labeled Epstein-Barr virus OriP hairpin DNA EBNA1 site 1 mutant assessed as dissociation constant by SPR assay; design: species or system human gammaherpesvirus 4; how it was run: as §3
[7] = Inhibition of recombinant EBNA1 binding to biotin-labeled Epstein-Barr virus OriP hairpin DNA EBNA1 site 2 assessed as dissociation constant by SPR assay; design: species or system human gammaherpesvirus 4
MOLT-4 [8] = test: Cell growth inhibition of human MOLT4 cells after 72 hrs by MTT assay; type: functional; conditions: MOLT-4, 72 h; how it was run: as §4
Human gammaherpesvirus 4 [9] = test: Inhibition of Epstein-Barr virus-induced human Daudi cell proliferation after 72 hrs by MTT assay; type: functional; conditions: human gammaherpesvirus 4, Daudi; how it was run: as §4
Raji [10] = test: Inhibition of EBNA1 binding to Epstein-Barr virus OriP DNA in human Raji cells at 10 uM after 24 to 48 hrs by chIP assay; type: cell-based; conditions: human gammaherpesvirus 4
How it was run: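 Raji cells with 10 μM polyamide, 8 × 10^6 harvested at 0, 24 and 48 h. Formaldehyde fixation, enzymatic chromatin ChIP; 2% input kept. IP overnight with 1 μg anti-EBNA1 or mouse IgG1, magnetic-bead capture. OriP detected by SYBR qPCR (95 °C 5 min; 40 cycles of 95 °C 15 s / 60 °C 60 s). ΔΔCt relative to input.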

RPMI-8226 = test: Cell growth inhibition of human RPMI8226 cells after 72 hrs by MTT assay; type: functional; conditions: RPMI-8226, 72 h; how it was run: as §4
Raji [11] = test: Inhibition of EBNA1 binding to Epstein-Barr virus OriP DNA in human Raji cells assessed as reduction in EBV copy number at 10 uM after 120 hrs by qRT-PCR analysis; type: cell-based; conditions: human gammaherpesvirus 4
How it was run: (§6)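 Raji (5 × 10^5), B95-8 (5 × 10^5) or Daudi (1 × 10^6) cells cultured with 10 μM polyamide. Genomic DNA extracted at intervals (Raji every 24 h). SYBR real-time PCR in triplicate: 95 °C 5 min, then 40 cycles of 95 °C 10 s / 60 °C 30 s, followed by melt curve. EBV copies relative to cellular DNA by ΔΔCt.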

[12] = Inhibition of recombinant EBNA1 binding to biotin-labeled Epstein-Barr virus OriP hairpin DNA EBNA1 site 1 assessed as dissociation constant by SPR assay; design: species or system human gammaherpesvirus 4
human gammaherpesvirus 4 [13] = test: Inhibition of recombinant EBNA1 binding to biotin-labeled Epstein-Barr virus OriP hairpin DNA EBNA1 site 1 assessed as reduction in RU increase at 200 nM by SPR assay; how it was run: as §5
NALM-6 = test: Cell growth inhibition of human NALM6 cells after 72 hrs by MTT assay; type: functional; conditions: NALM-6, 72 h; how it was run: as §4
MOLT-4 [14] = test: Cell growth inhibition of human MOLT4 cells at 10 uM measured at day 3 and day 6 following media refreshment every 3 days by trypan blue dye-based assay; type: functional; how it was run: as §1
MDA-MB-231 = test: Cell growth inhibition of human MDA-MB-231 cells after 72 hrs by MTT assay; type: functional; conditions: MDA-MB-231, 72 h; how it was run: as §4
Raji [15] = test: Inhibition of EBNA1 binding to Epstein-Barr virus OriP DNA in human Raji cells assessed as reduction in EBNA1 protein expression up to 20 uM after 24 hrs by Western blot analysis; type: cell-based; conditions: human gammaherpesvirus 4; how it was run: as §2
Jurkat = test: Cell growth inhibition of human Jurkat cells after 72 hrs by MTT assay; type: functional; how it was run: as §4
Human gammaherpesvirus 4 [16] = test: Inhibition of Epstein-Barr virus-induced human Daudi cell proliferation assessed reduction in cell viability at 10 uM measured at day 3 and day 6 post dose following media refreshment every 3 days trypan blue dye-based assay; type: functional, organism-based; how it was run: as §1
Human gammaherpesvirus 4 [17] = test: Inhibition of Epstein-Barr virus-induced human Raji cell proliferation after 72 hrs by MTT assay; type: functional; conditions: human gammaherpesvirus 4, Raji; how it was run: as §4
[18] = Toxicity in Balb/c mouse infected with Epstein-Barr virus positive human Raji cells assessed as body weight loss at 5 to 10 mg/kg, sc administered every 3 days for 25 days and measured every 3 days before drug injection; type: organism-based; conditions: in vivo
How it was run: (§7)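 Female Balb/c nude mice given 1 × 10^7 Raji cells sc in left flank (in 100 μL serum-free RPMI). Dosing began at tumor ~50 mm3 (L × W × 1/2W). Compound in 100 μL 5% DMSO/0.9% NaCl, injected sc around tumor every 3 days, eight injections; vehicle n = 6, treated groups n = 7. Tumor size and body weight taken before each injection. Tumor DNA analysed by real-time PCR for relative EBV copy number.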

Human gammaherpesvirus 4 [19] = test: Inhibition of Epstein-Barr virus-induced human Raji cell proliferation xenografted in Balb/c mouse assessed as reduction in tumor size at 10 mg/kg, sc administered every 3 days for 25 days and measured every 3 days before drug injection; type: functional, organism-based; how it was run: as §7
Human gammaherpesvirus 4 [20] = test: Antiviral activity against Epstein-Barr virus positive human Raji cells xenografted in Balb/c mouse assessed as reduction in EBV DNA copy at 5 to 10 mg/kg, sc administered every 3 days for 25 days; type: functional, organism-based; how it was run: as §7
Human gammaherpesvirus 4 [21] = test: Inhibition of Epstein-Barr virus-induced human Raji cell proliferation xenografted in Balb/c mouse assessed as reduction in tumor size at 5 mg/kg, sc administered every 3 days for 25 days and measured every 3 days before drug injection; type: functional, organism-based; how it was run: as §7
human gammaherpesvirus 4 [22] = test: Inhibition of EBNA1 binding to Epstein-Barr virus OriP DNA in […] cells assessed as reduction in EBV copy number at 10 uM after 120 hrs by qRT-PCR analysis; type: cell-based; how it was run: as §6
Daudi = test: Inhibition of EBNA1 binding to Epstein-Barr virus OriP DNA in human Daudi cells assessed as reduction in EBV copy number at 10 uM after 120 hrs by qRT-PCR analysis; type: cell-based; conditions: human gammaherpesvirus 4; how it was run: as §6

Row | SMILES | inhibition (Human gammaherpesvirus 4 [1]) | inhibition (Raji [2]) | Kd [3] | GI50 (Human gammaherpesvirus 4 [4]) | fold change (FC) (human gammaherpesvirus 4 [5]) | Kd [6] | Kd [7] | GI50 (MOLT-4 [8]) | GI50 (Human gammaherpesvirus 4 [9]) | inhibition (Raji [10]) | GI50 (RPMI-8226) | inhibition (Raji [11]) | Kd [12] | fold change (FC) (human gammaherpesvirus 4 [13]) | GI50 (NALM-6) | growth inhibition (GI) (MOLT-4 [14]) | GI50 (MDA-MB-231) | inhibition (Raji [15]) | GI50 (Jurkat) | inhibition (Human gammaherpesvirus 4 [16]) | other results
1 | CN(C)CCCNC(=O)c1cc(NC(=O)c2nc(NC(=O)c3cc(NC(=O)c4cc(NC(=O)[C@H](N)CCNC(=O)c5cc(NC(=O)c6cc(NC(=O)c7cc(NC(=O)c8nccn8C)cn7C)cn6C)cn5C)cn4C)cn3C)cn2C)cn1C | Active | inactive | 0.0206 µM | 30.2 µM | 0.524 | 0.0252 µM | 0.00452 µM | 30.3 µM | 12.9 µM | inactive | 43.9 µM | inactive | 0.0015 µM | 0.646 | 41.9 µM | inactive | > 100 µM | inactive | > 100 µM | Active | GI50 (Human gammaherpesvirus 4 [17]): 29.4 µM
2 | CN(C)CCCNC(=O)c1cc(NC(=O)c2nc(NC(=O)c3cc(NC(=O)c4cc(NC(=O)[C@@H](CCNC(=O)c5cc(NC(=O)c6cc(NC(=O)c7cc(NC(=O)c8nccn8C)cn7C)cn6C)cn5C)NC(=O)CCCOc5ccc(-c6nc7cc(-c8nc9cc(N%10CCN(C)CC%10)ccc9[nH]8)ccc7[nH]6)cc5)cn4C)cn3C)cn2C)cn1C | Active | Dose-dependent effect | 0.187 µM | 9.42 µM | 0.412 | 0.747 µM | 0.0129 µM | 25 µM | 4.02 µM | Active | 24.5 µM | Active | 0.0228 µM | 0.583 | 22.2 µM | inactive | > 100 µM | Dose-dependent effect | > 100 µM | Active | Activity [18]: Non-Toxic; inhibition (Human gammaherpesvirus 4 [19]): Active; Activity (Human gammaherpesvirus 4 [20]): Active; inhibition (Human gammaherpesvirus 4 [21]): Active; inhibition (human gammaherpesvirus 4 [22]): Active; inhibition (Daudi): Active; GI50 (Human gammaherpesvirus 4 [17]): 8 µM
3 | CN(C)CCCNC(=O)c1cc(NC(=O)c2cc(NC(=O)c3cc(NC(=O)c4cc(NC(=O)[C@@H](CCNC(=O)c5cc(NC(=O)c6cc(NC(=O)c7nc(NC(=O)c8nccn8C)cn7C)cn6C)cn5C)NC(=O)CCCOc5ccc(-c6nc7cc(-c8nc9cc(N%10CCN(C)CC%10)ccc9[nH]8)ccc7[nH]6)cc5)cn4C)cn3C)cn2C)cn1C |  |  |  |  | 0.088 |  | 0.263 µM |  |  |  |  | inactive | 0.335 µM | 0.091 |  |  |  |  |  |  | 
